≈ marks a conversion by molar mass, not a printed value.
Legend:
[1] = Intrinsic clearance in rat liver microsomes at 1 uM after 1 to 40 mins in presence of NADPH by LC-MS/MS analysis; format: ADME, microsome; conditions: read-out: CLH
[2] = Intrinsic clearance in human liver microsomes at 1 uM after 1 to 40 mins in presence of NADPH by LC-MS/MS analysis; format: ADME, microsome; conditions: read-out: CLH
[3] = biological target: Sodium channel protein type 5 subunit alpha (Homo sapiens, UniProt Q14524); experiment: Inhibition of human Nav1.5 expressed in HEK293 cells assessed as reduction in peak inward current by ionworks quattro electrophysiology assay; format: cell-based
Sequence of Sodium channel protein type 5 subunit alpha (Q14524 whole entry): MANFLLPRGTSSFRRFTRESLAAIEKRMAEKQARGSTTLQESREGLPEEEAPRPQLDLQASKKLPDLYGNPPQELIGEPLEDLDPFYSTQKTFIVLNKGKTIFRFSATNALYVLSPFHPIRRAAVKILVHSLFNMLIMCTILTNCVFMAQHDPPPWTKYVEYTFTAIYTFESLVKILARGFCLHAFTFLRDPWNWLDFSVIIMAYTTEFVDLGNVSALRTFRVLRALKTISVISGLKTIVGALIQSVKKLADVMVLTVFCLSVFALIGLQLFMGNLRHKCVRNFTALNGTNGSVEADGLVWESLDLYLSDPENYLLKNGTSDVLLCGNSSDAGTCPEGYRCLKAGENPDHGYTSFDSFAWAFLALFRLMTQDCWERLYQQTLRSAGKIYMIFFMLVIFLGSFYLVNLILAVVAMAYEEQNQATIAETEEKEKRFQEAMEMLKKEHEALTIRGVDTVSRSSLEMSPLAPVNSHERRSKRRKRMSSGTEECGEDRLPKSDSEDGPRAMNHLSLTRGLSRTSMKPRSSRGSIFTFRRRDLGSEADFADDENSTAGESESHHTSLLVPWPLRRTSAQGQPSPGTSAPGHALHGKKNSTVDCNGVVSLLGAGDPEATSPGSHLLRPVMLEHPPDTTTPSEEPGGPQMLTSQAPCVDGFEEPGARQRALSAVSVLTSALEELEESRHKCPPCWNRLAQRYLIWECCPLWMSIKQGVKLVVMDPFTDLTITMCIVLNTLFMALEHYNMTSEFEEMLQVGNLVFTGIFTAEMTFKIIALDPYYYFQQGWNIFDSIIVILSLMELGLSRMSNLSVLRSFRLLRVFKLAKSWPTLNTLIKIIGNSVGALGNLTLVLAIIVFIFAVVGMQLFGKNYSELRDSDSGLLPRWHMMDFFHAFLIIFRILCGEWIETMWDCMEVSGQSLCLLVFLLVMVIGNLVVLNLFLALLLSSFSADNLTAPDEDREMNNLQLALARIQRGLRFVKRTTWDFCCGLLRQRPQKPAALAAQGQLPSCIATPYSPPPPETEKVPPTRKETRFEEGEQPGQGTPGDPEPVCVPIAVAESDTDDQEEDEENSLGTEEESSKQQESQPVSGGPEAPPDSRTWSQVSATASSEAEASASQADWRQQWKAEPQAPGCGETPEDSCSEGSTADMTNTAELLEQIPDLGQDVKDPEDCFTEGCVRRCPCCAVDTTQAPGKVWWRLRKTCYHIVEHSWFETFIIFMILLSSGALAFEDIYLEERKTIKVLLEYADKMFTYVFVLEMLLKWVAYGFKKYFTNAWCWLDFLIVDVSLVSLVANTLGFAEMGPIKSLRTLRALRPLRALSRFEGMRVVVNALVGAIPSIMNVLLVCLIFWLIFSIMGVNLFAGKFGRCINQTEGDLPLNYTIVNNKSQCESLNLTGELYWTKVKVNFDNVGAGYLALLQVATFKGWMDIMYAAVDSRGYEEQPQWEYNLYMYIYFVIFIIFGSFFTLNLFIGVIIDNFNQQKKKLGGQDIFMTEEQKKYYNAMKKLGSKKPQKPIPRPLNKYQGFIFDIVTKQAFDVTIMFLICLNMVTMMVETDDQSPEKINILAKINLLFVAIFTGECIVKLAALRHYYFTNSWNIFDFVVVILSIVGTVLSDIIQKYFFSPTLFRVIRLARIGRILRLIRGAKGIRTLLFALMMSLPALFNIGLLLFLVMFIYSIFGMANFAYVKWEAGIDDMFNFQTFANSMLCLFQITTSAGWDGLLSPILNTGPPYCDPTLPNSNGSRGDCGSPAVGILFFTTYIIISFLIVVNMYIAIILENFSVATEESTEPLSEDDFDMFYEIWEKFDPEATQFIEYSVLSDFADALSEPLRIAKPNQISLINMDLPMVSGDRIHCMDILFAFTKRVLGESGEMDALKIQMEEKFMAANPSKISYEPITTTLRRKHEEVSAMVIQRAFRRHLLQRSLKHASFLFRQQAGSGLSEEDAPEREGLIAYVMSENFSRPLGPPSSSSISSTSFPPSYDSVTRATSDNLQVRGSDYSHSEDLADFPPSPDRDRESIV

[4] = biological target: Sodium channel protein type 9 subunit alpha (Homo sapiens, UniProt Q15858); experiment: Inhibition of human Nav1.7 expressed in HEK293 cells incubated for 3 to 5 mins at -125 mV holding potential by electrophysiology assay; format: cell-based
Sequence of Sodium channel protein type 9 subunit alpha (Q15858 whole entry): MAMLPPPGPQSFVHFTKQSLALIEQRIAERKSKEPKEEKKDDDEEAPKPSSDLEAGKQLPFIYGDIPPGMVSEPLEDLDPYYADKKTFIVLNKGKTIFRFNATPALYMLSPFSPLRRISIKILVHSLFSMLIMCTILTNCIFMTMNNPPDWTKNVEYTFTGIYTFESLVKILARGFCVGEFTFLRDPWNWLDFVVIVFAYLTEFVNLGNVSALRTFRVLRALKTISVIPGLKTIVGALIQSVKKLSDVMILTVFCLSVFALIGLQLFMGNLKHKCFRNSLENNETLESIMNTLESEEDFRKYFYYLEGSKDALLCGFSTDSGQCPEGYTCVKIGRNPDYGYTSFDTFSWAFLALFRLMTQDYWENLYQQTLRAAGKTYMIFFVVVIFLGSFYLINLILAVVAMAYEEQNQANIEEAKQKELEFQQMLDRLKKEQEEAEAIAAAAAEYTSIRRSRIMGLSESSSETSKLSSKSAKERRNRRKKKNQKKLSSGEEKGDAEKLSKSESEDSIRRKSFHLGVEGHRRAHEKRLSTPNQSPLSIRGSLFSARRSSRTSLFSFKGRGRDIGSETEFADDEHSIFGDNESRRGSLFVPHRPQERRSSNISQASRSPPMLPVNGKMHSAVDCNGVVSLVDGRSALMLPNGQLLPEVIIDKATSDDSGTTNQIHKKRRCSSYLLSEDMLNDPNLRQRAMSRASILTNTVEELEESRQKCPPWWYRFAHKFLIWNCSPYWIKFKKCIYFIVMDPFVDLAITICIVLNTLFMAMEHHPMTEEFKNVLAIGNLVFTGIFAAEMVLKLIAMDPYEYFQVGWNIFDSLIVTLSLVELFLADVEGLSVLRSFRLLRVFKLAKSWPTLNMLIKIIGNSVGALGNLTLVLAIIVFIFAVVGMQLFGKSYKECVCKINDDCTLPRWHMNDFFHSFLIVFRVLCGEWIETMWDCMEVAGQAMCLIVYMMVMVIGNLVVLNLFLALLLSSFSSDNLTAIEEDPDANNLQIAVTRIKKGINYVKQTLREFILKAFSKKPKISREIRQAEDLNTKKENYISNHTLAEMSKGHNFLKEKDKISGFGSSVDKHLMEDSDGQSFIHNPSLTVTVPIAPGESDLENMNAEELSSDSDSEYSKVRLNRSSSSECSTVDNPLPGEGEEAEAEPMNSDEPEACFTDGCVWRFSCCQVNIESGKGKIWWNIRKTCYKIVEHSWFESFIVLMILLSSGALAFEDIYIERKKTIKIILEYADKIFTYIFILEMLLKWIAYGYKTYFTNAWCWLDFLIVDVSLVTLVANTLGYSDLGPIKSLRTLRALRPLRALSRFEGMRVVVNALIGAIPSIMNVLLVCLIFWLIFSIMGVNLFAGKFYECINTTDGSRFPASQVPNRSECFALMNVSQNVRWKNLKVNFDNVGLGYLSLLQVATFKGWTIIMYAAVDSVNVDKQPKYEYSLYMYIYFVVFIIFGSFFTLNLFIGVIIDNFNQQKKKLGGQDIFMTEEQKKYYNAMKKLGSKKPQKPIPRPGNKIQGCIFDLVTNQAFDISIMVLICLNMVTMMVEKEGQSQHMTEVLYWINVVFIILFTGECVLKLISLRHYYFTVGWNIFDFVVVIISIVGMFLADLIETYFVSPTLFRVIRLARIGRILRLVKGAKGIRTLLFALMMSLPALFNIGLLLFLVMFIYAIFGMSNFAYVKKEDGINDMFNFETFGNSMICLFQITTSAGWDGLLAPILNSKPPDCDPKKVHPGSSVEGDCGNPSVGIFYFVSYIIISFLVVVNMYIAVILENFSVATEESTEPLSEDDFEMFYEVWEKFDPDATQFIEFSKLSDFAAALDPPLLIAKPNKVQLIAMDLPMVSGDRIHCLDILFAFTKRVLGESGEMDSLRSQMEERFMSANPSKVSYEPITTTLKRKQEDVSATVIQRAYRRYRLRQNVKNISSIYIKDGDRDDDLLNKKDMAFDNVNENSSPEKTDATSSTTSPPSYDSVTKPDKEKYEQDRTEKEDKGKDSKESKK

Cytochrome P450 3A4 [5] = biological target: T1, Cytochrome P450 3A4 (Homo sapiens, UniProt P08684); experiment: Inhibition of CYP3A4 (unknown origin); format: ADME
T1 sequence (P08684 whole entry): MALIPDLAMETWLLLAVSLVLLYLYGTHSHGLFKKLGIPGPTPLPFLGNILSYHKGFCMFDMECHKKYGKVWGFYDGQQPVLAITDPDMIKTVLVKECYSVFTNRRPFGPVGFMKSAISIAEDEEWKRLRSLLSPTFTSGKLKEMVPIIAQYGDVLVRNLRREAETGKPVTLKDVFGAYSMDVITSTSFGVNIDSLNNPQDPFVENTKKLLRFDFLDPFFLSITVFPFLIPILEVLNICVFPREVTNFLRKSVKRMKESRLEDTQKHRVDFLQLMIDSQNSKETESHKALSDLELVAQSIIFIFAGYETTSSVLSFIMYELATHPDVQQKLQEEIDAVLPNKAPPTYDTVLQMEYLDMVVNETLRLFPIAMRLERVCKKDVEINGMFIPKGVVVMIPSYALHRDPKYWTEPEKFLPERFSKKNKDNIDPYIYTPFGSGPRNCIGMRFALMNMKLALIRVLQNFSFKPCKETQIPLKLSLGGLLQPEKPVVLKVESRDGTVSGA

PXR (NR1I2) = biological target: T2, PXR (NR1I2) (Homo sapiens, UniProt O75469); experiment: Activation of human PXR at 10 uM in presence of rifampicin; format: ADME; conditions: read-out: Activity
T2 sequence (O75469 whole entry): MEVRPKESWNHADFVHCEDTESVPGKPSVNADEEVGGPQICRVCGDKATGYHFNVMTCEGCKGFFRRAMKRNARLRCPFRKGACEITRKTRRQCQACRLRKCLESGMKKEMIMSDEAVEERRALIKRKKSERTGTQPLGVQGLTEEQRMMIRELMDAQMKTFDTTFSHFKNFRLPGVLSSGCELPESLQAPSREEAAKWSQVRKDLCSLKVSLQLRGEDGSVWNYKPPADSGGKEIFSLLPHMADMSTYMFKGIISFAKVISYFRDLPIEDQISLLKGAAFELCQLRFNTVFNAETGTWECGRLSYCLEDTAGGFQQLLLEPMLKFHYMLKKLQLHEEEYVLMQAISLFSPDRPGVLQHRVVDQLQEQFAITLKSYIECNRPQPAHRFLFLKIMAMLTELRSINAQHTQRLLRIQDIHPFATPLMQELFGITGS

[6] = Aqueous solubility of the compound in PBS after 48 hrs by shake flask method; format: physicochemical
[7] = Intrinsic clearance in dog liver microsomes; format: ADME, Canis lupus familiaris, microsome; conditions: read-out: CLH
Cytochrome P450 3A4 [8] = biological target: T1, Cytochrome P450 3A4; experiment: Induction of CYP3A4 in human hepatocytes at 10 uM relative to rifampicin
[9] = Total clearance in rat at 0.5 mg/kg, iv; format: ADME, organism-based; conditions: in vivo
Outline: (§1)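 Male rats given a single 0.5 mg/kg iv dose in DMSO. Unbound clearance (CLu) is total clearance divided by fu, the unbound fraction in plasma.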

Rattus norvegicus = experiment: Unbound clearance in rat at 0.5 mg/kg, iv; format: ADME, organism-based; conditions: in vivo; outline: as §1
[10] = Total clearance in dog at 0.25 mg/kg, iv; format: ADME, organism-based, Canis lupus familiaris; conditions: in vivo
Outline: (§2)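 Male dogs received a single 0.25 mg/kg iv dose in DMSO. Unbound clearance (CLu) is total clearance divided by fu, the unbound fraction in plasma.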

Canis familiaris = experiment: Unbound clearance in dog at 0.25 mg/kg, iv; format: ADME, organism-based, Canis lupus familiaris; conditions: in vivo; outline: as §2

Row | SMILES | microsomal CLint at 1 µM [1] [µL/min/mg] | microsomal CLint at 1 µM [2] [µL/min/mg] | IC50 [3] [nM] | IC50 [4] [nM] | IC50 (Cytochrome P450 3A4 [5]) [nM] | activity at 10 µM (PXR (NR1I2)) [%] | solubility thermodynamic at 48 h [6] [µM] | microsomal CLint [7] [µL/min/mg] | Activity (Cytochrome P450 3A4 [8]) [%] | clearance [9] [mL/min/kg] | CL free (Rattus norvegicus) [mL/min/kg] | clearance [10] [mL/min/kg] | CL free (Canis familiaris) [mL/min/kg]
1 | COc1cc(-c2cccc(F)c2)c(Cl)cc1-c1nccc2cc(S(=O)(=O)Nc3ncccn3)ccc12 | 32 | < 14 | > 10000 | 120 | > 27000 | 31 |  |  |  |  |  |  | 
2 | COc1cc(-c2cccc(F)c2)c(Cl)cc1-c1nccc2cc(S(=O)(=O)Nc3ncns3)ccc12 | < 14 | < 14 | 1500 |  | 800 | 5.9 |  |  |  |  |  |  | 
3 | COc1cc(-c2cccc(Cl)c2)c(F)cc1-c1nccc2cc(S(=O)(=O)Nc3ccon3)ccc12 | 34 | 36 |  |  |  | 34 |  |  |  |  |  |  | 
4 | COc1cc(-c2cccc(F)c2)ccc1-c1nccc2cc(S(=O)(=O)Nc3ccncn3)ccc12 | < 14 | < 14 | > 30000 | 150 | 1300 |  | 344 (≈ 167 µg/mL) | < 14 | 12 | 28.3 | 6500 | 0.817 | 152
5 | COc1cc(-c2cc(F)cc(F)c2)ccc1-c1nccc2cc(S(=O)(=O)Nc3ccon3)ccc12 |  |  |  |  |  | 38 |  |  |  |  |  |  | 
6 | COc1cc(-c2ccc(C(F)(F)F)cc2)c(F)cc1-c1nccc2cc(S(=O)(=O)Nc3ccon3)ccc12 | < 14 | < 14 | > 10000 |  |  | 0 |  |  |  |  |  |  | 
7 | COc1cc(-c2cc(F)cnc2OC)c(F)cc1-c1nccc2cc(S(=O)(=O)Nc3ccon3)ccc12 | 21 | < 14 | > 10000 |  |  | 151 |  |  |  |  |  |  | 
8 | COc1cc(-c2ccc(Cl)c(C)c2)c(F)cc1-c1nccc2cc(S(=O)(=O)Nc3ccon3)ccc12 | 21 | 35 | > 10000 |  |  | 1 |  |  |  |  |  |  | 
9 | COc1cc(C(F)(F)F)ccc1-c1ncnc2cc(S(=O)(=O)Nc3nccs3)ccc12 |  |  | > 30000 |  | > 50000 |  |  |  | 128 |  | 450 | 0.217 | 200
10 | COc1cc(-c2cccc(F)c2)c(Cl)cc1-c1nccc2cc(S(=O)(=O)Nc3cccnn3)ccc12 | 29 | < 14 |  |  | > 27000 | 52 |  |  |  |  |  |  | 
11 | COc1cc(-c2cccc(F)c2)c(Cl)cc1-c1nccc2cc(S(=O)(=O)Nc3ncco3)ccc12 | 98 | 46 | > 10000 |  | > 27000 | 38 |  |  |  |  |  |  | 
12 | COc1cc(-c2cccc(F)c2)c(Cl)cc1-c1c(=O)n(C)cc2cc(S(=O)(=O)Nc3ccon3)ccc12 | 21 | < 14 | > 10000 |  |  | 69 |  |  |  |  |  |  | 
13 | COc1cc(-c2cccc(F)c2)c(Cl)cc1-c1ncnc2cc(S(=O)(=O)Nc3ccon3)ccc12 | 58 | 21 |  |  |  | 59 |  |  |  |  |  | 2 | 417
14 | COc1cc(-c2cccc(F)c2)c(Cl)cc1-c1nccc2cc(S(=O)(=O)Nc3ccncn3)ccc12 | < 14 | < 14 | > 10000 | 65 | > 27000 | 24 |  |  |  |  |  |  | 
15 | COc1cc(-c2cc(F)cc(F)c2)c(F)cc1-c1nccc2cc(S(=O)(=O)Nc3ccon3)ccc12 | < 14 | 30 | > 10000 | 40 |  | 47 |  |  |  |  |  |  | 
16 | COc1cc(-c2cc(F)cc(F)c2)c(C#N)cc1-c1nccc2cc(S(=O)(=O)Nc3ccon3)ccc12 |  |  |  | 140 |  | 54 |  |  |  |  |  |  | 
17 | COc1cc(C(F)(F)F)ccc1-c1nccc2cc(S(=O)(=O)Nc3ccncn3)ccc12 |  |  | > 30000 | 730 | 7200 |  |  |  | 177 | 4.33 | 183 | 0.917 | 26.7
18 | COc1cc(-c2cccc(F)c2)c(Cl)cc1-c1nccc2cc(S(=O)(=O)Nc3ccon3)ccc12 | 18 | < 14 | > 10000 | 49 to 51 | > 27000 | 68 |  |  | 58 | 0.783 | 700 | 0.05 | 26.7 to 31.7
19 | COc1cc(-c2cccc(C(F)(F)F)c2)c(C#N)cc1-c1nccc2cc(S(=O)(=O)Nc3ccon3)ccc12 |  |  |  | 28 |  | 5 |  |  |  |  |  |  | 
20 | COc1cc(-c2cccc(F)c2)c(Cl)cc1-c1nn(C)c(=O)c2cc(S(=O)(=O)Nc3ccon3)ccc12 | 25 | 16 |  | 120 |  | 54 |  |  |  | 35 | 10300 | 1.83 | 517
21 | COc1cc(-c2cccc(F)c2)c(Cl)cc1-c1c(N)nnc2cc(S(=O)(=O)Nc3ccon3)ccc12 | < 14 | < 14 | 140 |  |  | 95 |  |  |  |  |  |  | 
22 | COc1cc(-c2cccc(F)c2)c(Cl)cc1-c1[nH]c(=O)cc2cc(S(=O)(=O)Nc3ccon3)ccc12 | 18 | < 14 | 820 |  |  | 27 |  |  |  | 35 | 25000 | 13.7 | 8500
23 | COc1cc(-c2cccc(C(F)(F)F)c2)ccc1-c1nccc2cc(S(=O)(=O)Nc3ccon3)ccc12 |  |  |  | 61 |  | 7 |  |  |  |  |  |  | 
24 | COc1cc(-c2cccc(F)c2)c(Cl)cc1-c1ncc(O)c2cc(S(=O)(=O)Nc3ccon3)ccc12 | 28 | 15 |  |  |  | 28 |  |  |  |  |  | 2.17 | 2330
25 | COc1cc(-c2cccc(F)c2)c(Cl)cc1-c1nccc2cc(S(=O)(=O)Nc3ncon3)ccc12 | 20 | < 14 |  | 47 | > 27000 | 10 |  |  |  | 26.7 | 15700 | 2.83 | 2570
26 | COc1cc(-c2cccc(C)c2)c(F)cc1-c1nccc2cc(S(=O)(=O)Nc3ccon3)ccc12 | 34 | 36 | > 10000 | 47 |  | 54 |  |  |  |  |  |  | 

— ChEMBL document CHEMBL4011598, “Sulfonamides as Selective NaV1.7 Inhibitors: Optimizing Potency and Pharmacokinetics While Mitigating Metabolic Liabilities” (J Med Chem, 2017)
